Test results taken from ChEMBL document CHEMBL1156133, “Losartan-antioxidant hybrids: novel molecules for the prevention of hypertension-induced cardiovascular damage” (J Med Chem, 2009).
Active and inactive are the calls of the source. The calls are words filed in the database; no cut-off is given here.

Legend:
[1] = Antioxidant activity assessed as inhibition of oxidation of chromogen (ABTS) measured per mmol/L of product by total antioxidant assay; format: functional
Method in brief: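 Total antioxidant status kit: inhibition of ABTS oxidation by metmyoglobin and hydrogen peroxide, followed at 600 nm absorbance; antioxidant ability proportional to absorbance reduction, expressed as mM. Compounds tested at 1 mmol/L.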

VSMC = assay: Displacement of [125I]angiotensin II from angiotensin 2 receptor in Wistar rat VSMC cells by gamma-counter; format: cell-based; set-up: concentration or dose not given beside the values
Method in brief: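 Rat aortic VSMC (collagenase-derived primary cultures, passages 3-5) resuspended in Tris-glucose-NaCl buffer pH 7.4 at 0.5 μg/μL protein; 125 μg protein incubated 45 min with 0.15 nM 125I-angiotensin II plus compound. Bound separated by centrifugation, pellet washed with cold 0.15 M NaCl, gamma counted; nonspecific binding with 10^-4 M angiotensin II.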

Rattus norvegicus [2] = assay: Antihypertensive activity in L-NAME-induced Wistar rat assessed as decrease in blood protein level at 30 mg/kg/day, po for last 4 weeks measured after 8 weeks; format: functional
Method in brief: (§1)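 Two-month-old male Wistar rats given L-NAME in drinking water (20 mg/kg/day) for 8 weeks. From week 4, treatment is given daily in drinking water during 12.00–18.00 h, at the dose stated in the line. Ten rats per group. Sacrificed under halothane between 9.00 and 10.00 h. Serum is measured on an automatic analyzer. Mean ± SEM, nonparametric statistics.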

Rattus norvegicus [3] = assay: Antihypertensive activity in Wistar rat assessed as normalization of L-NAME-induced fibronectin content in vessel walls at 30 mg/kg/day, po for 4 weeks in presence of losartan; format: functional, organism-based
Method in brief: (§2)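 Male Wistar rats on L-NAME in drinking water (20 mg/kg/day) for 8 weeks, treatments in drinking water for the last 4 weeks. Thoracic aorta lysates run on SDS-PAGE and Western blotted for collagen type I, fibronectin or HNE-lysine, with β-tubulin as loading control; ECL detection, densitometry. Expressed as percent of basal; mean ± SEM of 10 experiments.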

Rattus norvegicus [4] = assay: Antihypertensive activity in L-NAME-induced Wistar rat assessed as decrease in blood LDH level at 30 mg/kg/day, po for last 4 weeks measured after 8 weeks; format: functional; method in brief: as §1
Rattus norvegicus [5] = assay: Antihypertensive activity in Wistar rat assessed as normalization of L-NAME-induced collagen 1 level in vessel walls at 30 mg/kg/day, po for 4 weeks in presence of losartan; format: functional, organism-based; method in brief: as §2
Rattus norvegicus [6] = assay: Antihypertensive activity in L-NAME-induced Wistar rat assessed as decrease in blood cholesterol level at 30 mg/kg/day, po for last 4 weeks measured after 8 weeks; format: functional; method in brief: as §1
Rattus norvegicus [7] = assay: Antihypertensive activity in Wistar rat assessed as normalization of L-NAME-induced HNE-lysine accumulation in vessel walls at 30 mg/kg/day, po for 4 weeks in presence of losartan; format: functional, organism-based; method in brief: as §2
Rattus norvegicus [8] = assay: Antihypertensive activity in Wistar rat assessed as normalization of L-NAME-induced heart weight at 30 mg/kg/day, po for 4 weeks in presence of L-NAME; format: functional, organism-based
Method in brief: (§3)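 L-NAME (20 mg/kg/day, drinking water, 8 weeks) hypertensive two-month-old male Wistar rats; treatments in drinking water daily for the last 4 weeks. Systolic pressure by tail-cuff in conscious animals. At sacrifice heart weighed (corrected to body weight); aortic rings from descending thoracic aorta, formaldehyde-flushed, media thickness by planimetry. Mean ± SEM of 10 rats.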

Rattus norvegicus [9] = assay: Antihypertensive activity in L-NAME-induced Wistar rat assessed as decrease in blood creatinine level at 30 mg/kg/day, po for last 4 weeks measured after 8 weeks; format: functional; method in brief: as §1
Rattus norvegicus [10] = assay: Antihypertensive activity in Wistar rat assessed as normalization of L-NAME-induced systolic blood pressure at 30 mg/kg/day, po for 4 weeks; format: functional, organism-based; conditions: Artery; method in brief: as §3
Rattus norvegicus [11] = assay: Antihypertensive activity in L-NAME-induced Wistar rat assessed as decrease in blood ALT level at 30 mg/kg/day, po for last 4 weeks measured after 8 weeks; format: functional; method in brief: as §1
Rattus norvegicus [12] = assay: Antihypertensive activity in L-NAME-induced Wistar rat assessed as decrease in blood AST level at 30 mg/kg/day, po for last 4 weeks measured after 8 weeks; format: functional; method in brief: as §1
Rattus norvegicus [13] = assay: Antihypertensive activity in L-NAME-induced Wistar rat assessed as decrease in blood calcium level at 30 mg/kg/day, po for last 4 weeks measured after 8 weeks; format: functional; method in brief: as §1
Rattus norvegicus [14] = assay: Antihypertensive activity in L-NAME-induced Wistar rat assessed as decrease in blood triglyceride level at 30 mg/kg/day, po for last 4 weeks measured after 8 weeks; format: functional; method in brief: as §1
Rattus norvegicus [15] = assay: Antihypertensive activity in L-NAME-induced Wistar rat assessed as decrease in blood […] level at 30 mg/kg/day, po for last 4 weeks measured after 8 weeks; format: functional; method in brief: as §1
Rattus norvegicus [16] = assay: Antihypertensive activity in L-NAME-induced Wistar rat assessed as decrease in blood urea level at 30 mg/kg/day, po for last 4 weeks measured after 8 weeks; format: functional; method in brief: as §1
Rattus norvegicus [17] = assay: Antihypertensive activity in L-NAME-induced Wistar rat assessed as decrease in blood Na+ level at 30 mg/kg/day, po for last 4 weeks measured after 8 weeks; format: functional; method in brief: as §1
Rattus norvegicus [18] = assay: Antihypertensive activity in Wistar rat assessed as normalization of L-NAME-induced aorta thickness at 10 mg/kg/day, po for 4 weeks; format: functional, organism-based; method in brief: as §3
Rattus norvegicus [19] = assay: Antihypertensive activity in L-NAME-induced Wistar rat assessed as decrease in blood glucose level at 30 mg/kg/day, po for last 4 weeks measured after 8 weeks; format: functional; method in brief: as §1
Rattus norvegicus [20] = assay: Antihypertensive activity in Wistar rat assessed as normalization of L-NAME-induced systolic blood pressure at 10 mg/kg/day, po for 4 weeks; format: functional, organism-based; conditions: Artery; method in brief: as §3
Rattus norvegicus [21] = assay: Antihypertensive activity in L-NAME-induced Wistar rat assessed as decrease in blood triglyceride level at 20 mg/kg/day, po for last 4 weeks measured after 8 weeks; format: functional; method in brief: as §1
Rattus norvegicus [22] = assay: Antihypertensive activity in L-NAME-induced Wistar rat assessed as decrease in blood calcium level at 20 mg/kg/day, po for last 4 weeks measured after 8 weeks; format: functional; method in brief: as §1
Rattus norvegicus [23] = assay: Antihypertensive activity in L-NAME-induced Wistar rat assessed as decrease in blood protein level at 20 mg/kg/day, po for last 4 weeks measured after 8 weeks; format: functional; method in brief: as §1
Rattus norvegicus [24] = assay: Antihypertensive activity in L-NAME-induced Wistar rat assessed as decrease in blood creatinine level at 20 mg/kg/day, po for last 4 weeks measured after 8 weeks; format: functional; method in brief: as §1
Rattus norvegicus [25] = assay: Antihypertensive activity in L-NAME-induced Wistar rat assessed as decrease in blood Na+ level at 20 mg/kg/day, po for last 4 weeks measured after 8 weeks; format: functional; method in brief: as §1
Rattus norvegicus [26] = assay: Antihypertensive activity in Wistar rat assessed as normalization of L-NAME-induced heart weight at 20 mg/kg/day, po for 4 weeks in presence of L-NAME; format: functional, organism-based; conditions: 28 mg/kg, in the assay text read “28 mg/kg/day” for “20 mg/kg/day”; method in brief: as §3
Rattus norvegicus [27] = assay: Antihypertensive activity in Wistar rat assessed as normalization of L-NAME-induced systolic blood pressure at 20 mg/kg/day, po for 4 weeks; format: functional, organism-based; conditions: Artery; method in brief: as §3
Rattus norvegicus [28] = assay: Antihypertensive activity in L-NAME-induced Wistar rat assessed as decrease in blood AST level at 20 mg/kg/day, po for last 4 weeks measured after 8 weeks; format: functional; method in brief: as §1
Rattus norvegicus [29] = assay: Antihypertensive activity in L-NAME-induced Wistar rat assessed as decrease in blood cholesterol level at 20 mg/kg/day, po for last 4 weeks measured after 8 weeks; format: functional; method in brief: as §1
Rattus norvegicus [30] = assay: Antihypertensive activity in L-NAME-induced Wistar rat assessed as decrease in blood glucose level at 20 mg/kg/day, po for last 4 weeks measured after 8 weeks; format: functional; method in brief: as §1
Rattus norvegicus [31] = assay: Antihypertensive activity in L-NAME-induced Wistar rat assessed as decrease in blood urea level at 20 mg/kg/day, po for last 4 weeks measured after 8 weeks; format: functional; method in brief: as §1
Rattus norvegicus [32] = assay: Antihypertensive activity in L-NAME-induced Wistar rat assessed as decrease in blood […] level at 20 mg/kg/day, po for last 4 weeks measured after 8 weeks; format: functional; method in brief: as §1
Rattus norvegicus [33] = assay: Antihypertensive activity in L-NAME-induced Wistar rat assessed as decrease in blood ALT level at 20 mg/kg/day, po for last 4 weeks measured after 8 weeks; format: functional; method in brief: as §1
Rattus norvegicus [34] = assay: Antihypertensive activity in L-NAME-induced Wistar rat assessed as decrease in blood LDH level at 20 mg/kg/day, po for last 4 weeks measured after 8 weeks; format: functional; method in brief: as §1

CCCCc1ncc(COC(=O)c2cc(OC)c(O)c(OC)c2)n1Cc1ccc(-c2ccccc2-c2nnn[nH]2)cc1
Activity [1]: 0.31 mmol/L
Activity (VSMC): 66%

CCCCc1ncc(COC(=O)CCc2ccc(O)c(O)c2)n1Cc1ccc(-c2ccccc2-c2nnn[nH]2)cc1
Activity (Rattus norvegicus [2]): 4.5 g/dL
Activity (Rattus norvegicus [3]): Active
Activity (Rattus norvegicus [4]): 600 IU/L
Activity (Rattus norvegicus [5]): Active
Activity (Rattus norvegicus [6]): 55 mg/dL
Activity [1]: 0.31 mmol/L
Activity (Rattus norvegicus [7]): Active
Activity (Rattus norvegicus [8]): Active
Activity (Rattus norvegicus [9]): 0.43 mg/dL
Activity (Rattus norvegicus [10]): Active
Activity (Rattus norvegicus [11]): 25 IU/L
Activity (Rattus norvegicus [12]): 85 IU/L
Activity (Rattus norvegicus [13]): 8.6 mg/dL
Activity (Rattus norvegicus [14]): 60 mg/dL
Activity (Rattus norvegicus [15]): 4.4 mmol/L
Activity (VSMC): 60%
Activity (Rattus norvegicus [16]): 24 mg/dL
Activity (Rattus norvegicus [17]): 151 mmol/L
Activity (Rattus norvegicus [18]): inactive
Activity (Rattus norvegicus [19]): 149 mg/dL
Activity (Rattus norvegicus [20]): inactive

CCCCc1nc(Cl)c(COC(=O)Cc2cc(C(C)(C)C)c(O)c(C(C)(C)C)c2)n1Cc1ccc(-c2ccccc2-c2nnn[nH]2)cc1
Activity [1]: 0.16 mmol/L
Activity (VSMC): 65%

CCCCc1nc(Cl)c(CO)n1Cc1ccc(-c2ccccc2-c2nnn[nH]2)cc1 [LOSARTAN]
Activity (Rattus norvegicus [21]): 65 mg/dL
Activity [1]: 0.04 mmol/L
Activity (Rattus norvegicus [22]): 8.3 mg/dL
Activity (Rattus norvegicus [23]): 5 g/dL
Activity (Rattus norvegicus [24]): 0.42 mg/dL
Activity (Rattus norvegicus [25]): 151 mmol/L
Activity (Rattus norvegicus [26]): Active
Activity (Rattus norvegicus [27]): Active
Activity (Rattus norvegicus [28]): 91 IU/L
Activity (Rattus norvegicus [29]): 48 mg/dL
Activity (Rattus norvegicus [30]): 149 mg/dL
Activity (VSMC): 53%
Activity (Rattus norvegicus [18]): inactive
Activity (Rattus norvegicus [31]): 24 mg/dL
Activity (Rattus norvegicus [32]): 4.7 mmol/L
Activity (Rattus norvegicus [33]): 24 IU/L
Activity (Rattus norvegicus [20]): inactive
Activity (Rattus norvegicus [34]): 622 IU/L
